The subject of data set [1] is MCF7. Briefly: Antiproliferative activity against human MCF7 cell line by MTT assay after 72 hrs. The class given is functional, cell-based. The method, boiled down:
(§1)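 Human tumour cells, MCF7 (breast) and A549 (lung), were exposed to test compounds for 72 h, and growth was read by MTT assay. IC50 is the concentration giving 50% growth inhibition, taken as the mean of three independent experiments.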

Data set [2] deals with A549. The experiment in a line: Antiproliferative activity against human A549 cell line by MTT assay after 72 hrs. It is filed as functional, cell-based. The method, boiled down:
as §1
On the technique in general: Formazan colour is commonly taken as a measure of viable cells.

Data set [3] concerns A549. Briefly: Antiproliferative activity against human A549 cell line by MTT assay after 1 hr. The note with it: A549, 1 h. It is filed as functional, cell-based. The method, boiled down:
(§2)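 Cells were exposed to the conjugates for a short 1 h period, and viability was then quantified by MTT assay.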

Data set [4] is described as follows: Half life in tissue culture medium. It is filed as ADME. In outline:
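Compounds were dissolved in DMEM with 10% foetal calf serum at 1 to 40 (concentration range) and incubated at 37 °C. Aliquots were withdrawn over time and analysed by RP-HPLC and mass spectrometry to give half-life. Analytical RP-HPLC used a MeCN gradient in water with 0.1% TFA over 20 min at 25 °C.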

In data set [5] the test system is MCF7. Briefly: Antiproliferative activity against human MCF7 cell line by MTT assay after 1 hr. It is filed as functional, cell-based. The note with it: MCF7, 1 h. In outline:
as §2

A short description of data set [6]: Aqueous solubility of the compound. The class given is physicochemical.
[7] abbreviates: Homo sapiens, MCF7, 72 h, read-out: IC50.
Setting [8] is: Homo sapiens, A549, 72 h, read-out: IC50.

The text below walks through data of ChEMBL document CHEMBL1147694, “Synthesis and biological activity of conjugates between paclitaxel and the cell delivery vector penetratin” (Bioorg Med Chem Lett, 2006).

Bounds are passed on as bounds.

As to `CC[C@H](C)[C@H](NC(=O)[C@H](CCCCN)NC(=O)[C@@H](NC(=O)[C@H](CCC(N)=O)NC(=O)[C@@H](N)CCCNC(=N)N)[C@@H](C)CC)C(=O)N[C@@H](Cc1c[nH]c2ccccc12)C(=O)N[C@@H](Cc1ccccc1)C(=O)N[C@@H](CCC(N)=O)C(=O)N[C@@H](CC(N)=O)C(=O)N[C@@H](CCCNC(=N)N)C(=O)N[C@@H](CCCNC(=N)N)C(=O)N[C@@H](CCSC)C(=O)N[C@@H](CCCCN)C(=O)N[C@@H](Cc1c[nH]c2ccccc12)C(=O)N[C@@H](CCCCN)C(=O)N[C@@H](CCCCN)C(N)=O` [PENETRATIN], the IC50 entry in the data set with MCF7 [1] (mcf7) and in the data set with A549 [2] (a549) was “Not Active” in each case.
In the case of `CC[C@H](C)[C@H](NC(=O)[C@H](CCCCN)NC(=O)[C@@H](NC(=O)[C@H](CCC(N)=O)NC(=O)[C@H](CCCN=C(N)N)NC(=O)CC(N)CSC1CC(=O)N(CCC(=O)O[C@@H](C(=O)O[C@@H]2C(C)=CC3[C@@H](OC(C)=O)C(=O)[C@@]4(C)[C@H]([C@H](OC(=O)c5ccccc5)[C@@]2(O)C3(C)C)[C@]2(OC(C)=O)CO[C@@H]2C[C@@H]4O)[C@@H](NC(=O)c2ccccc2)c2ccccc2)C1=O)[C@@H](C)CC)C(=O)N[C@@H](Cc1c[nH]c2ccccc12)C(=O)N[C@@H](Cc1ccccc1)C(=O)N[C@@H](CCC(N)=O)C(=O)N[C@@H](CC(N)=O)C(=O)N[C@@H](CCCN=C(N)N)C(=O)N[C@@H](CCCN=C(N)N)C(=O)N[C@@H](CCSC)C(=O)N[C@@H](CCCCN)C(=O)N[C@@H](Cc1c[nH]c2ccccc12)C(=O)N[C@@H](CCCCN)C(=O)N[C@@H](CCCCN)C(N)=O` (stereo partly specified), the IC50 (usually the concentration needed to halve the response being measured) was 618 nM with A549 [3], less than 17 nM with MCF7 [1] (setting [7]), 202 nM with MCF7 [5] and less than 15 nM in the data set on A549 [2] (setting [8]). Also, the half-life – broadly, how long it takes for the measured level to halve – in data set [4] is more than 8 h.
Regarding `CC[C@H](C)[C@H](NC(=O)[C@H](CCCCN)NC(=O)[C@@H](NC(=O)[C@H](CCC(N)=O)NC(=O)[C@H](CCCN=C(N)N)NC(=O)CC(N)CSC1CC(=O)N(CCC(=O)O[C@@H](C(=O)O[C@@H]2C(C)=CC3[C@@H](OC(C)=O)C(=O)[C@@]4(C)[C@H]([C@H](OC(=O)c5ccccc5)[C@@]2(O)C3(C)C)[C@]2(OC(C)=O)CO[C@@H]2C[C@@H]4O)[C@@H](NC(=O)c2ccccc2)c2ccccc2)C1=O)[C@@H](C)CC)C(=O)N[C@@H](Cc1c[nH]c2ccccc12)C(=O)N[C@@H](Cc1ccccc1)C(=O)N[C@@H](CCC(N)=O)C(=O)N[C@@H](CC(N)=O)C(=O)N[C@@H](CCCN=C(N)N)C(=O)N[C@@H](CCCN=C(N)N)C(=O)N[C@@H](CCSC)C(=O)N[C@@H](CCCCN)C(=O)N[C@@H](Cc1c[nH]c2ccccc12)C(=O)N[C@@H](CCCCN)C(=O)N[C@@H](CCCCN)C(=O)O` (stereo partly specified), the IC50 with A549 [2] (setting [8]) was 270 nM.
With `CC(=O)O[C@H]1C(=O)[C@@]2(C)[C@H]([C@H](OC(=O)c3ccccc3)[C@]3(O)C[C@H](OC(=O)[C@H](O)[C@@H](NC(=O)c4ccccc4)c4ccccc4)C(C)=C1C3(C)C)[C@]1(OC(C)=O)CO[C@@H]1C[C@@H]2O` [PACLITAXEL], the IC50 in the data set with A549 [3] was 28 nM; with MCF7 [1] (setting [7]), less than 15 nM; in the data set on MCF7 [5], 43 nM; in the data set on A549 [2] (setting [8]) it was less than 15 nM. Further, the solubility (usually how much of the substance goes into solution per volume) in data set [6] was less than 10 µg/mL.
With H-RRMKWKK-NH2, the IC50 entry with MCF7 [1] (mcf7) and with A549 [2] (a549) was “Not Active” each time.
Turning to `CSCC[C@H](NC(=O)[C@H](CCCN=C(N)N)NC(=O)[C@H](CCCN=C(N)N)NC(=O)CC(N)CSC1CC(=O)N(CCC(=O)O[C@@H](C(=O)O[C@@H]2C(C)=CC3[C@@H](OC(C)=O)C(=O)[C@@]4(C)[C@H]([C@H](OC(=O)c5ccccc5)[C@@]2(O)C3(C)C)[C@]2(OC(C)=O)CO[C@@H]2C[C@@H]4O)[C@@H](NC(=O)c2ccccc2)c2ccccc2)C1=O)C(=O)N[C@@H](CCCCN)C(=O)N[C@@H](Cc1c[nH]c2ccccc12)C(=O)N[C@@H](CCCCN)C(=O)N[C@@H](CCCCN)C(N)=O` (stereo partly specified), the IC50 was 43 nM with A549 [3], less than 15 nM with MCF7 [1] (setting [7]), 325 nM with MCF7 [5] and less than 15 nM in the data set on A549 [2] (setting [8]). The half-life in data set [4] was more than 8 h. For the same compound, the solubility in data set [6] is more than 10000 µg/mL.
